Structures are written as SMILES.

The species named for one test is Rattus norvegicus. The test is described as follows: Antimuscarinic activity against carbachol induced response in rat jejunum. In kind it is functional. The method, boiled down: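 Rat jejunum under 1.0 g tension in the same PSS, stabilised with submaximal agonist doses. Cumulative carbachol curves used about 3-fold steps and force-transducer recording. After about 15 min rest, antagonist (10–100 µM) was incubated 30 min and the curve repeated. Dose ratios were taken before and after a 30-min wash; mean ± SEM of 5–6 observations.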
With `COc1ccccc1CNCCCCCCNCCSSCCNCCCCCCNCc1ccccc1OC` [BENEXTRAMINE], the Kb came out at 2.01 µM.
Same read-out and setting: in the case of `c1c[nH]c(CNCCCCCCNCCSSCCNCCCCCCNCc2ccc[nH]2)c1` it was 5.25 µM.

The target of another test is Adrenergic receptor alpha. The test is described as follows: Inhibitory activity against alpha adrenergic receptor in rat.
As to `COc1ccccc1CNCCCCCCNCCSSCCNCCCCCCNCc1ccccc1OC` [BENEXTRAMINE], the IC50 was determined as 4.02 µM.

Another test addresses Adrenergic receptor alpha. The test is described as follows: Inhibitory activity against alpha adrenergic receptor. The format is protein assay.
`c1c[nH]c(CNCCCCCCNCCSSCCNCCCCCCNCc2ccc[nH]2)c1` yielded an IC50 of 0.9 µM.

Another test has as its target Adrenergic receptor alpha (Rattus norvegicus) (UniProt P15823+P23944+P43140+P22086+P19328+P22909). The test is described as follows: Antagonistic blocking activity at alpha adrenergic receptor by NE induced contractions of the epididymal portion of isolated rat vas deferens at the dose of 20 uM. Also noted: scale not given: the % may be the effect or the level left. The format is functional, tissue-based. The method, boiled down: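 Epididymal portion of isolated rat vas deferens under 1.0 g tension in PSS (mM: NaCl 118, KCl 4.7, CaCl2 2.52, MgCl2 3.57, KH2PO4 1.54, NaHCO3 12.5, glucose 11.1). Antagonist at 20 µM for 30 min, then 30-min wash. Value is the percent decrease of maximum contraction to 100 µM NE versus control, mean ± SEM; n = 3–7.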
Compound `Cc1ccc(CNCCCCCCNCCSSCCNCCCCCCNCc2ccc(C)o2)o1` showed an Activity of 100%.
The same measure, in the same setting: the value for `Brc1ccc(CNCCCCCCNCCSSCCNCCCCCCNCc2ccc(Br)cc2)cc1` was 34%; that for `Cn1cccc1CNCCCCCCNCCSSCCNCCCCCCNCc1cccn1C` was 100%.
On the same count and under the same terms, the value for `COc1cccc([N+](=O)[O-])c1CNCCCCCCNCCSSCCNCCCCCCNCc1c(OC)cccc1[N+](=O)[O-]` was 42%.
Still for that read-out and setting: in the case of `Brc1cccc(CNCCCCCCNCCSSCCNCCCCCCNCc2cccc(Br)c2)c1` it was 58%; in that of `O=[N+]([O-])c1c(CNCCCCCCNCCSSCCNCCCCCCNCc2ccc(O)c(O)c2[N+](=O)[O-])ccc(O)c1O`, 17%; in that of `c1cc(CNCCCCCCNCCSSCCNCCCCCCNCc2ccncc2)ccn1`, 11%.
For the compound `Clc1cccc(CNCCCCCCNCCSSCCNCCCCCCNCc2cccc(Cl)c2)c1`, the Activity worked out at 46%.
The compound `COc1c(C)cccc1CNCCCCCCNCCSSCCNCCCCCCNCc1cccc(C)c1OC` showed an Activity of 59%.
Compound `CSc1ccccc1CNCCCCCCNCCSSCCNCCCCCCNCc1ccccc1SC` had an Activity of 66%.
For the compound `CS(=O)(=O)c1ccccc1CNCCCCCCNCCSSCCNCCCCCCNCc1ccccc1S(C)(=O)=O`, the Activity is 35%.
The same measure, in the same setting: the value for `Clc1ccc(CNCCCCCCNCCSSCCNCCCCCCNCc2ccc(Cl)cc2)cc1` was 50%; that for `c1ccc2c(CNCCCCCCNCCSSCCNCCCCCCNCc3cccc4ccccc34)cccc2c1` was 22%.
Still for that read-out and setting: in the case of `COc1ccccc1CNCCCCCCNCCSSCCNCCCCCCNCc1ccccc1OC` [BENEXTRAMINE] it was 100%.
Same read-out and setting: the value for `O=[N+]([O-])c1ccccc1CNCCCCCCNCCSSCCNCCCCCCNCc1ccccc1[N+](=O)[O-]` was 51%.
For the compound `c1ccc2c(CNCCCCCCNCCSSCCNCCCCCCNCc3ccnc4ccccc34)ccnc2c1`, the Activity stood at 32%.
Take `Clc1ccc(CNCCCCCCNCCSSCCNCCCCCCNCc2ccc(Cl)c(Cl)c2)cc1Cl`: the Activity is 39%.
The same measure, in the same setting: in the case of `Fc1cccc(CNCCCCCCNCCSSCCNCCCCCCNCc2cccc(F)c2)c1` it was 73%.
On the same count and under the same terms, the value for `c1coc(CNCCCCCCNCCSSCCNCCCCCCNCc2ccco2)c1` was 100%.
Same read-out and setting: in the case of `c1ccc2cc(CNCCCCCCNCCSSCCNCCCCCCNCc3ccc4ccccc4c3)ccc2c1` it was 27%; in that of `c1cc(CNCCCCCCNCCSSCCNCCCCCCNCc2ccsc2)cs1`, 17%.
Turning to `Fc1ccc(CNCCCCCCNCCSSCCNCCCCCCNCc2ccc(F)cc2)cc1`, the Activity came to 100%.
On the same count and under the same terms, in the case of `c1ccc2ncc(CNCCCCCCNCCSSCCNCCCCCCNCc3cnc4ccccc4c3)cc2c1` it was 36%; in that of `Clc1ccc(CNCCCCCCNCCSSCCNCCCCCCNCc2ccc(Cl)cc2Cl)c(Cl)c1`, 54%; in that of `Fc1ccccc1CNCCCCCCNCCSSCCNCCCCCCNCc1ccccc1F`, 55%.
On the same count and under the same terms, the value for `O=[N+]([O-])c1ccc(CNCCCCCCNCCSSCCNCCCCCCNCc2ccc([N+](=O)[O-])cc2)cc1` was 41%; that for `c1cncc(CNCCCCCCNCCSSCCNCCCCCCNCc2cccnc2)c1` was 13%.
In turn, `Clc1cc(Cl)cc(CNCCCCCCNCCSSCCNCCCCCCNCc2cc(Cl)cc(Cl)c2)c1` had an Activity of 44%.
The same measure, in the same setting: in the case of `Brc1ccccc1CNCCCCCCNCCSSCCNCCCCCCNCc1ccccc1Br` it was 58%.
Still for that read-out and setting: in the case of `COc1ccc(CNCCCCCCNCCSSCCNCCCCCCNCc2ccc(OC)c(OC)c2[N+](=O)[O-])c([N+](=O)[O-])c1OC` it was 27%; in that of `c1ccc(CNCCCCCCNCCSSCCNCCCCCCNCc2ccccn2)nc1`, 78%; in that of `O=[N+]([O-])c1cc(O)c(O)cc1CNCCCCCCNCCSSCCNCCCCCCNCc1cc(O)c(O)cc1[N+](=O)[O-]`, 99%.
The same measure, in the same setting: the value for `O=[N+]([O-])c1cccc(CNCCCCCCNCCSSCCNCCCCCCNCc2cccc([N+](=O)[O-])c2)c1` was 49%; that for `c1c[nH]c(CNCCCCCCNCCSSCCNCCCCCCNCc2ccc[nH]2)c1` was 100%; that for `c1csc(CNCCCCCCNCCSSCCNCCCCCCNCc2cccs2)c1` was 80%.
As to `COc1cc(CNCCCCCCNCCSSCCNCCCCCCNCc2cc(OC)c(OC)cc2[N+](=O)[O-])c([N+](=O)[O-])cc1OC`, the Activity is 47%.

In general, IC50 refers to the concentration that inhibits the measured activity by half.

Source of the values: ChEMBL document CHEMBL1122841, “Structure-activity relationships among benextramine-related tetraamine disulfides at peripheral alpha-adrenoreceptors” (J Med Chem, 1985).
